Reference: ChEMBL document CHEMBL4257441, “Protection effect of intracellular melanin from Lachnum YM156 and Haikunshenxi capsule combination on adenine-induced chronic renal failure in mice” (Medchemcomm, 2017)
The source made the active and inactive calls. No cut-off for these calls is given here.

How the values were obtained:
[1] = test system: Mus musculus; assay: Protective effect against adenine-induced chronic renal failure in Kunming mouse assessed as reduction in interstitial fibrosis in kidney at 200 mg/kg, ig qd administered for 4 successive weeks by haematoxylin and eosin dye-based optical microscopic method; type: functional, organism-based
Method in brief: (§1)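 Kidneys were taken from male Kunming mice given an adenine diet plus oral melanin (100 or 200 mg kg–1), with or without Haikunshenxi capsule, ten per group. Histological sections were examined at 400× for glomeruli, tubules, adenine crystals, tubular atrophy and interstitial fibrosis.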

[2] = test system: Mus musculus; assay: Protective effect against adenine-induced chronic renal failure in Kunming mouse assessed as nephridial IL-6 levels at 200 mg/kg, ig qd administered for 4 successive weeks (reference value: 20.85 +/- 0.11 pg/ml); type: functional
[3] = test system: Mus musculus; assay: Protective effect against adenine-induced chronic renal failure in Kunming mouse assessed as nephridial IL-6 levels at 100 mg/kg, ig qd administered for 4 successive weeks (reference value: 20.85 +/- 0.11 pg/ml); type: functional
[4] = test system: Mus musculus; assay: Protective effect against adenine-induced chronic renal failure in Kunming mouse assessed as reduction in interstitial fibrosis at 200 mg/kg, ig qd administered for 4 successive weeks with haikunshenxi capsule by haematoxylin and eosin dye-based optical microscopic method; type: functional, organism-based; method in brief: as §1
[5] = test system: Mus musculus; assay: Protective effect against adenine-induced chronic renal failure in ig dosed Kunming mouse assessed as increase in total protein levels in serum administered as qd for 4 successive weeks with haikunshenxi capsule by coomassie brilliant blue method; type: functional, organism-based
Method in brief: (§2)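 Adenine-fed CRF model in male Kunming mice (20 ± 5 g) housed at 18–20 °C on a 12 h light/dark cycle. Oral dosing at 100 or 200 mg kg–1, with or without Haikunshenxi capsule; ten mice per group. Serum creatinine, BUN, total protein and albumin measured, each group compared with the model group.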

[6] = test system: Mus musculus; assay: Protective effect against adenine-induced chronic renal failure in Kunming mouse assessed as appearance of complete kidney tubules at 100 mg/kg, ig qd administered for 4 successive weeks by haematoxylin and eosin dye-based optical microscopic method; type: functional, organism-based; method in brief: as §1
[7] = test system: Mus musculus; assay: Protective effect against adenine-induced chronic renal failure in Kunming mouse assessed as nephridial CAT levels at 200 mg/kg, ig qd administered for 4 successive weeks by visible spectrometry method (reference value: 44.13 +/- 1.25 U/mg); type: functional
[8] = test system: Mus musculus; assay: Protective effect against adenine-induced chronic renal failure in Kunming mouse assessed as nephridial iNOS levels at 200 mg/kg, ig qd administered for 4 successive weeks with haikunshenxi capsule (reference value: 1.98 +/- 0.12 U/mg); type: functional
[9] = test system: Mus musculus; assay: Protective effect against adenine-induced chronic renal failure in Kunming mouse assessed as nephridial iNOS levels at 200 mg/kg, ig qd administered for 4 successive weeks (reference value: 1.98 +/- 0.12 U/mg); type: functional
[10] = test system: Mus musculus; assay: Protective effect against adenine-induced chronic renal failure in Kunming mouse assessed as nephridial MDA levels at 200 mg/kg, ig qd administered for 4 successive weeks by thiobarbituric acid method (reference value: 5.05 +/- 0.15 nmol/ml); type: functional
[11] = test system: Mus musculus; assay: Protective effect against adenine-induced chronic renal failure in Kunming mouse assessed as nephridial TNF-alpha levels at 100 mg/kg, ig qd administered for 4 successive weeks with haikunshenxi capsule (reference value: 250.15 +/- 8.10 pg/ml); type: functional
[12] = test system: Mus musculus; assay: Protective effect against adenine-induced chronic renal failure in Kunming mouse assessed as nephridial TNF-alpha levels at 200 mg/kg, ig qd administered for 4 successive weeks (reference value: 250.15 +/- 8.10 pg/ml); type: functional
[13] = test system: Mus musculus; assay: Protective effect against adenine-induced chronic renal failure in Kunming mouse assessed as nephridial GSH-PX levels at 100 mg/kg, ig qd administered for 4 successive weeks with haikunshenxi capsule by colorimetric method (reference value: 688.45 +/- 12.67 U/L); type: functional
[14] = test system: Mus musculus; assay: Protective effect against adenine-induced chronic renal failure in Kunming mouse assessed as nephridial CAT levels at 100 mg/kg, ig qd administered for 4 successive weeks by visible spectrometry method (reference value: 44.13 +/- 1.25 U/mg); type: functional
[15] = test system: Mus musculus; assay: Protective effect against adenine-induced chronic renal failure in ig dosed Kunming mouse assessed as decrease in nephridial TNF-alpha levels administered as qd for 4 successive weeks with haikunshenxi capsule; type: functional, organism-based
Method in brief: (§3)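 CRF model made by chronic dietary adenine in male Kunming mice (20 ± 5 g); oral dosing at 100 or 200 mg kg–1, alone or with Haikunshenxi capsule; ten mice per group. Kidney tissue TNF-α, IL-1β and IL-6 measured as pg per mg protein, and iNOS activity as U mg–1 protein.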

[16] = test system: Mus musculus; assay: Protective effect against adenine-induced chronic renal failure in Kunming mouse assessed as weight growth rate at 100 mg/kg, ig qd administered for 4 successive weeks with haikunshenxi capsule measured 24 hrs post last dose (reference value: 32.42 +/- 1.43%); type: functional
Method in brief: (§4)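 Male Kunming mice (20 ± 5 g) kept on a 12 h light/dark cycle at 18–20 °C on a standard diet. CRF induced by chronic dietary adenine. Test material given orally at 100 or 200 mg kg–1, alone or with Haikunshenxi capsule, alongside normal, model and capsule-only groups; ten mice per group. Weight growth rate recorded in %, kidney index in mg g–1.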

[17] = test system: Mus musculus; assay: Protective effect against adenine-induced chronic renal failure in ig dosed Kunming mouse assessed as decrease in nephridial IL-1beta levels administered as qd for 4 successive weeks with haikunshenxi capsule; type: functional, organism-based; method in brief: as §3
[18] = test system: Mus musculus; assay: Protective effect against adenine-induced chronic renal failure in Kunming mouse assessed as nephridial SOD levels at 200 mg/kg, ig qd administered for 4 successive weeks by hydroxylamine method (reference value: 30.45 +/- 1.12 U/mg); type: functional
[19] = test system: Mus musculus; assay: Protective effect against adenine-induced chronic renal failure in Kunming mouse assessed as weight growth rate at 200 mg/kg, ig qd administered for 4 successive weeks with haikunshenxi capsule measured 24 hrs post last dose (reference value: 32.42 +/- 1.43%); type: functional; method in brief: as §4
[20] = test system: Mus musculus; assay: Protective effect against adenine-induced chronic renal failure in ig dosed Kunming mouse assessed as increase in albumin levels in serum administered as qd for 4 successive weeks with haikunshenxi capsule by bromocresol green colorimetric method; type: functional, organism-based; method in brief: as §2
[21] = test system: Mus musculus; assay: Protective effect against adenine-induced chronic renal failure in Kunming mouse assessed as appearance of complete glomeruli in kidney at 100 mg/kg, ig qd administered for 4 successive weeks by haematoxylin and eosin dye-based optical microscopic method; type: functional, organism-based; method in brief: as §1
[22] = test system: Mus musculus; assay: Protective effect against adenine-induced chronic renal failure in Kunming mouse assessed as nephridial TNF-alpha levels at 200 mg/kg, ig qd administered for 4 successive weeks with haikunshenxi capsule (reference value: 250.15 +/- 8.10 pg/ml); type: functional
[23] = test system: Mus musculus; assay: Protective effect against adenine-induced chronic renal failure in ig dosed Kunming mouse assessed as decrease in serum creatinine levels administered as qd for 4 successive weeks with haikunshenxi capsule by picric acid colorimetric method; type: functional, organism-based; method in brief: as §2
[24] = test system: Mus musculus; assay: Protective effect against adenine-induced chronic renal failure in ig dosed Kunming mouse assessed as increase in nephridial SOD levels administered as qd for 4 successive weeks with haikunshenxi capsule by hydroxylamine method; type: functional, organism-based
Method in brief: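 Male Kunming mice (20 ± 5 g) given dietary adenine to induce CRF, then dosed orally at 100 or 200 mg kg–1, with or without Haikunshenxi capsule; n = 10 per group. Kidney homogenate assayed for SOD and CAT (U mg–1 protein), GSH-Px (U L–1), GSH (mg g–1 protein) and MDA (nmol mL–1).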

## Cc1c(=O)c(=O)c2c3c[nH]c4c(C)c(=O)c(=O)c(c5c[nH]c1c52)c43
[1]
  Activity: Active
[2]
  Activity: 14.16 pg/mL
[3]
  Activity: 18.27 pg/mL
[4]
  Activity: Active
[5]
  Activity: Dose-dependent effect
[6]
  Activity: Active
[7]
  Activity: 64.45 U/mg
[8]
  Activity: 0.68 U/mg
[9]
  Activity: 1.64 U/mg
[10]
  Activity: 3.74 nmol/mL
[11]
  Activity: 98.13 pg/mL
[12]
  Activity: 168.32 pg/mL
[13]
  Activity: 850.44 U/L
[14]
  Activity: 60.53 U/mg
[15]
  Activity: Dose-dependent effect
[16]
  Activity: 54.34%
[17]
  Activity: Dose-dependent effect
[18]
  Activity: 38.25 U/mg
[19]
  Activity: 56.64%
[20]
  Activity: Dose-dependent effect
[21]
  Activity: Active
[22]
  Activity: 84.35 pg/mL
[23]
  Activity: Dose-dependent effect
[24]
  Activity: Dose-dependent effect
